# Laboratory results taken from ChEMBL document CHEMBL3872205, “Design, synthesis and evaluation of novel potent angiotensin II receptor 1 antagonists” (Eur J Med Chem, 2016).
# Columns and labels:
# [1] = MRT (0 to 72 hrs) in Wistar rat plasma at 15 mg/kg, po by HPLC analysis; assay type: ADME, organism-based
# Procedure, shortened: (§1)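 Male Wistar rats (180 ± 20 g), 6 per dose group, each given a single oral dose. Blood was drawn by retro-orbital puncture into heparin at predose and at 0.5, 1, 2, 4, 6, 8, 12, 24, 48 and 72 h, then spun at 4000 × g and 4 °C. Plasma with internal standard was acetonitrile-precipitated, filtered and run on reverse-phase C18 HPLC (0.02 mol/L KH2PO4 55% / acetonitrile 45%, 1.0 mL/min). Calibration standards were 0.1–10 µg/mL, fitted by peak-height ratio with 1/conc² weighting.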
# [2] = AUC (0 to infinity) in Wistar rat liver at 10 mg/kg, po by HPLC analysis; assay type: ADME, organism-based; parameters: dose 10 mg/kg, route oral, time infinity
# Procedure, shortened: (§2)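 Wistar rats (180 ± 20 g) were dosed orally at 10, 15 or 30 mg/kg. Heart, liver, spleen, lung, kidney and brain were collected at 0–72 h (n = 6 per point). Tissue was rinsed, blotted and homogenized in saline (0.25 g/1 mL), then spun at 10,000 × g. Supernatant was methanol-extracted, dried under nitrogen at 50 °C, reconstituted in methanol and run on C18 HPLC (acetonitrile 60%/water 40%, 1.0 mL/min).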
# [3] = AUC (0 to infinity) in Wistar rat lung at 10 mg/kg, po by HPLC analysis; assay type: ADME, organism-based; parameters: dose 10 mg/kg, time infinity, route oral; procedure, shortened: as §2
# [4] = Cmax in Wistar rat kidney at 10 mg/kg, po by HPLC analysis; assay type: ADME, organism-based; parameters: dose 10 mg/kg, route oral
# Procedure, shortened: (§3)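 Tissue distribution in male Wistar rats given oral 10, 15 or 30 mg/kg; heart, liver, spleen, lung, kidney and brain collected predose and 0.5–72 h post-dose (n = 6 per time). Tissue rinsed in saline, homogenised 0.25 g/1 mL saline, methanol extraction, dried under nitrogen, reconstituted in methanol. Analysis by reverse-phase C18 HPLC, acetonitrile/water 60:40, 1.0 mL/min, ambient temperature.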
# [5] = MRT (0 to infinity) in Wistar rat brain at 15 mg/kg, po by HPLC analysis; assay type: ADME, organism-based
# Procedure, shortened: (§4)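 Male Wistar rats (180 ± 20 g) received a single oral dose of 10, 15 or 30 mg/kg. Tissues were collected at 0, 0.5, 1, 2, 4, 6, 8, 12, 24, 48 and 72 h (n = 6 per point). Samples of 0.25 g were rinsed, then homogenized in saline (0.25 g/1 mL) and centrifuged at 10,000 × g. Supernatant was methanol-extracted, dried under nitrogen at 50 °C and reconstituted in methanol. Analysis was by C18 HPLC (acetonitrile 60% / water 40%, 1.0 mL/min).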
# [6] = MRT (0 to 72 hrs) in Wistar rat plasma at 10 mg/kg, po by HPLC analysis; assay type: ADME, organism-based; procedure, shortened: as §1
# [7] = AUC (0 to 72 hrs) in Wistar rat lung at 10 mg/kg, po by HPLC analysis; assay type: ADME, organism-based; parameters: time < 72 hr, dose 10 mg/kg, route oral; procedure, shortened: as §2
# [8] = AUC (0 to infinity) in Wistar rat spleen at 10 mg/kg, po by HPLC analysis; assay type: ADME, organism-based; parameters: dose 10 mg/kg, time infinity, route oral; procedure, shortened: as §2
# [9] = Toxicity in ICR mouse assessed as mortality at 2343.75 mg/kg, ig after 2 weeks; assay type: organism-based; settings: in vivo, po
# [10] = Cmax in Wistar rat brain at 30 mg/kg, po by HPLC analysis; assay type: ADME, organism-based; parameters: dose 30 mg/kg, route oral; procedure, shortened: as §2
# [11] = AUC (0 to infinity) in Wistar rat kidney at 10 mg/kg, po by HPLC analysis; assay type: ADME, organism-based; parameters: dose 10 mg/kg, time infinity, route oral; procedure, shortened: as §2
# [12] = MRT (0 to infinity) in Wistar rat brain at 10 mg/kg, po by HPLC analysis; assay type: ADME, organism-based; procedure, shortened: as §4
# [13] = MRT (0 to 72 hrs) in Wistar rat lung at 10 mg/kg, po by HPLC analysis; assay type: ADME, organism-based; procedure, shortened: as §4
# [14] = MRT (0 to 72 hrs) in Wistar rat brain at 10 mg/kg, po by HPLC analysis; assay type: ADME, organism-based; procedure, shortened: as §3
# [15] = MRT (0 to 72 hrs) in Wistar rat liver at 15 mg/kg, po by HPLC analysis; assay type: ADME, organism-based; procedure, shortened: as §4
# [16] = AUC (0 to 72 hrs) in Wistar rat brain at 30 mg/kg, po by HPLC analysis; assay type: ADME, organism-based; parameters: dose 30 mg/kg, time < 72 hr, route oral; procedure, shortened: as §2
# [17] = Tmax in Wistar rat spleen at 10 mg/kg, po by HPLC analysis; assay type: ADME, organism-based
# [18] = AUC (0 to infinity) in Wistar rat plasma at 15 mg/kg, po by HPLC analysis; assay type: ADME, organism-based; parameters: dose 15 mg/kg, route oral, time infinity
# Procedure, shortened: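 Male Wistar rats (180 ± 20 g, n = 6 per group) got one oral dose. Heparinized blood was taken by retro-orbital puncture before dosing and at 0.5–72 h. Plasma was spun at 4000 × g, 4 °C, 10 min, spiked with internal standard and protein-precipitated with acetonitrile. Analysis was reverse-phase C18 HPLC (0.02 mol/L KH2PO4 55%/acetonitrile 45%, 1.0 mL/min). Calibration used 0.1–10 µg/mL, peak-height ratio, weighting concentration^-2.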
# [19] = MRT (0 to 72 hrs) in Wistar rat lung at 15 mg/kg, po by HPLC analysis; assay type: ADME, organism-based; procedure, shortened: as §4
# [20] = Tmax in Wistar rat lung at 15 mg/kg, po by HPLC analysis; assay type: ADME, organism-based; procedure, shortened: as §4
# [21] = Tmax in Wistar rat spleen at 15 mg/kg, po by HPLC analysis; assay type: ADME, organism-based
# [22] = AUC (0 to infinity) in Wistar rat brain at 15 mg/kg, po by HPLC analysis; assay type: ADME, organism-based; parameters: dose 15 mg/kg, time infinity, route oral; procedure, shortened: as §2
# [23] = Cmax in Wistar rat lung at 30 mg/kg, po by HPLC analysis; assay type: ADME, organism-based; parameters: dose 30 mg/kg, route oral; procedure, shortened: as §3
# [24] = Toxicity in ig dosed ICR mouse assessed as mortality after 2 weeks; assay type: organism-based; settings: in vivo, po
# [25] = Half life in Wistar rat brain at 15 mg/kg, po by HPLC analysis; assay type: ADME, organism-based; procedure, shortened: as §3
# [26] = MRT (0 to 72 hrs) in Wistar rat plasma at 30 mg/kg, po by HPLC analysis; assay type: ADME, organism-based; procedure, shortened: as §1
# [27] = Cmax in Wistar rat heart at 30 mg/kg, po by HPLC analysis; assay type: ADME, organism-based; parameters: dose 30 mg/kg, route oral; procedure, shortened: as §3
# [28] = AUC (0 to infinity) in Wistar rat lung at 15 mg/kg, po by HPLC analysis; assay type: ADME, organism-based; parameters: dose 15 mg/kg, route oral, time infinity; procedure, shortened: as §2
# [29] = Cmax in Wistar rat plasma at 10 mg/kg, po by HPLC analysis; assay type: ADME, organism-based; parameters: dose 10 mg/kg, route oral
# [30] = AUC (0 to infinity) in Wistar rat Heart at 30 mg/kg, po by HPLC analysis; assay type: ADME, organism-based; parameters: dose 30 mg/kg, route oral, time infinity; procedure, shortened: as §2
# [31] = Half life in Wistar rat spleen at 15 mg/kg, po by HPLC analysis; assay type: ADME, organism-based; procedure, shortened: as §3
# [32] = AUC (0 to 72 hrs) in Wistar rat Heart at 10 mg/kg, po by HPLC analysis; assay type: ADME, organism-based; parameters: time < 72 hr, dose 10 mg/kg, route oral; procedure, shortened: as §2
# [33] = AUC (0 to 72 hrs) in Wistar rat Heart at 30 mg/kg, po by HPLC analysis; assay type: ADME, organism-based; parameters: time < 72 hr, dose 30 mg/kg, route oral; procedure, shortened: as §2
# [34] = MRT (0 to infinity) in Wistar rat kidney at 10 mg/kg, po by HPLC analysis; assay type: ADME, organism-based; procedure, shortened: as §4
smiles,measurement,setting,value
CCCCC1=NC2(CCCC2)C(=O)N1Cc1ccc2c(ccn2-c2ccccc2-c2nnn[nH]2)c1,MRT last,[1],10.2 h
same,AUC(0-inf),[2],3320 ng·h/mL
same,AUC(0-inf),[3],745 ng·h/mL
same,Cmax,[4],180 ng/mL
same,MRT inf,[5],11.6 h
same,MRT last,[6],7.87 h
same,AUC(0-t) at 72 h,[7],745 ng·h/mL
same,AUC(0-inf),[8],11700 ng·h/mL
same,mortality at 336 h,[9],80%
same,Cmax,[10],196 ng/mL
same,AUC(0-inf),[11],10800 ng·h/mL
same,MRT inf,[12],8.1 h
same,MRT last,[13],10.6 h
same,MRT last,[14],8.1 h
same,MRT last,[15],4.77 h
same,AUC(0-t) at 72 h,[16],1790 ng·h/mL
same,Tmax,[17],2 h
same,AUC(0-inf),[18],26100 ng·h/mL
same,MRT last,[19],6.64 h
same,Tmax,[20],1 h
same,Tmax,[21],1.5 h
same,AUC(0-inf),[22],1180 ng·h/mL
same,Cmax,[23],396 ng/mL
same,LD50 at 336 h,[24],1550 mg/kg
same,half-life,[25],2.59 h
same,MRT last,[26],12.9 h
same,Cmax,[27],401 ng/mL
same,AUC(0-inf),[28],1350 ng·h/mL
same,Cmax,[29],856 ng/mL
same,AUC(0-inf),[30],8760 ng·h/mL
same,half-life,[31],7.57 h
same,AUC(0-t) at 72 h,[32],825 ng·h/mL
same,AUC(0-t) at 72 h,[33],7360 ng·h/mL
same,MRT inf,[34],25.3 h
